Activity calls are given as the source filed them. No cut-off for these calls is given here.
Tests used:
[1] = tested on: Mus musculus; assay: Anticonvulsant activity in CD1 albino mouse assessed as protection against subcutaneous pentylenetetrazole-induced seizures at 300 mg/kg, ip after 4 hrs; format: functional, organism-based
Outline: (§1)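 Male CD-1 mice (16-26 g), compounds ip in 0.5% methylcellulose/water at 30, 100 or 300 mg/kg, 3-4 per group. At 0.5 or 4 h, pentylenetetrazole 85 mg/kg was injected sc. Protection was absence of clonic convulsions (at least 5 s) over a 30 min observation. Minimum active dose recorded.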

[2] = tested on: Mus musculus; assay: Anticonvulsant activity in CD1 albino mouse assessed as protection against subcutaneous pentylenetetrazole-induced seizures at 100 to 300 mg/kg, ip after 0.5 hrs; format: functional; settings: CD1, 0.5 h, read-out: MED; outline: as §1
[3] = tested on: Mus musculus; assay: Neurotoxicity in CD1 albino mouse assessed as acute motor impairment at 100 to 300 mg/kg, ip after 0.5 hrs by rotarod test; format: toxicity, organism-based; settings: in vivo
Outline: (§2)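 Male CD-1 mice given 30, 100 or 300 mg/kg ip in 0.5% methylcellulose, tested at 0.5 and 4 h. Motor impairment was scored as failure to keep balance for at least 1 min on a rod rotating at 10 rpm. Minimum dose causing impairment reported.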

[4] = tested on: Mus musculus; assay: Anticonvulsant activity in CD1 albino mouse assessed as protection against maximal electroshock-induced seizures at 300 mg/kg, ip after 4 hrs; format: functional, organism-based
[5] = tested on: Mus musculus; assay: Anticonvulsant activity in CD1 albino mouse assessed as protection against maximal electroshock-induced seizures at 100 to 300 mg/kg, ip after 0.5 hrs; format: functional; settings: read-out: MED
[6] = tested on: Mus musculus; assay: Neurotoxicity in CD1 albino mouse assessed as acute motor impairment at 300 mg/kg, ip after 4 hrs by rotarod test; format: toxicity, organism-based; settings: in vivo; outline: as §2
[7] = species on record: Mus musculus; assay: Protection index, ratio of TD50 for CD1 albino mouse to ED50 for protection against 32 mA-current- for 3 secs induced seizure in CD1 albino mouse by 6Hz psychomotor seizure test
Outline: (§3)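 6-Hz corneal stimulation at 32 mA (6 Hz, 3 s) in male CD-1 mice dosed ip. Groups of six received several doses until at least three points fell between 10 and 90% protection. […] PI = TD50/ED50 (rotarod).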

[8] = tested on: Mus musculus; assay: Anticonvulsant activity in ip dosed CD1 albino mouse assessed as time to peak effect by 6Hz psychomotor seizure test; format: functional; outline: as §3
[9] = tested on: Mus musculus; assay: Anticonvulsant activity in CD1 albino mouse assessed as protection against maximal electroshock-induced seizures at 300 mg/kg, ip after 0.5 hrs; format: functional, organism-based
[10] = Neurotoxicity in ip dosed CD1 albino mouse assessed as acute motor impairment by rotarod test; format: toxicity, organism-based; settings: in vivo
Outline: (§4)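 Quantitation in male CD-1 mice dosed ip at the previously estimated time of peak effect. Seizures were induced by MES or by sc pentylenetetrazole 85 mg/kg; rotarod at 10 rpm assessed motor impairment. Groups of six, at least three doses giving 10-90% effect.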

[11] = tested on: Mus musculus; assay: Anticonvulsant activity in ip dosed CD1 albino mouse assessed as protection against 32 mA-current- for 3 secs induced seizure by 6Hz psychomotor seizure test; format: functional; outline: as §3
[12] = tested on: Mus musculus; assay: Neurotoxicity in CD1 albino mouse assessed as acute motor impairment at 300 mg/kg, ip measured after 0.5 hrs by rotarod test; format: toxicity, organism-based; settings: in vivo; outline: as §2
[13] = tested on: Mus musculus; assay: Anticonvulsant activity in ip dosed CD1 albino mouse assessed as time to peak effect; format: functional; outline: as §4
[14] = tested on: Mus musculus; assay: Anticonvulsant activity in CD1 albino mouse assessed as protection against subcutaneous pentylenetetrazole-induced seizures at 100 to 300 mg/kg, ip after 4 hrs; format: functional; settings: CD1, 4 h, read-out: MED; outline: as §1
[15] = tested on: Mus musculus; assay: Anticonvulsant activity in CD1 albino mouse assessed as protection against subcutaneous pentylenetetrazole-induced seizures at 300 mg/kg, ip after 0.5 hrs; format: functional, organism-based; outline: as §1
[16] = tested on: Mus musculus; assay: Anticonvulsant activity in CD1 albino mouse assessed as protection against maximal electroshock-induced seizures at 100 to 300 mg/kg, ip after 4 hrs; format: functional; settings: read-out: MED
[17] = tested on: Mus musculus; assay: Anticonvulsant activity in CD1 mouse assessed as protection against 32 mA-current- for 3 secs induced seizure at 100 mg/kg, ip after 0.5 hrs by 6Hz psychomotor seizure test; format: functional
Outline: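 Male CD-1 mice given 100 mg/kg ip in 0.5% methylcellulose, four per time point. Corneal stimulation at 32 mA, 0.2 ms monopolar rectangular pulses at 6 Hz for 3 s, from a constant-current device. A mouse was protected if it resumed normal exploratory behavior within 10 s. Reported as number protected over number tested.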

[18] = species on record: Mus musculus; assay: Protection index, ratio of TD50 for CD1 albino mouse to ED50 for protection against maximal electroshock-induced seizures in CD1 albino mouse; outline: as §4
[19] = tested on: Mus musculus; assay: Anticonvulsant activity in ip dosed CD1 albino mouse assessed as protection against maximal electroshock-induced seizures; format: functional
[20] = tested on: Mus musculus; assay: Protection index, ratio of TD50 for CD1 albino mouse to ED50 for protection against subcutaneous pentylenetetrazole-induced seizures in CD1 albino mouse; outline: as §4
[21] = tested on: Mus musculus; assay: Anticonvulsant activity in ip dosed CD1 albino mouse assessed as protection against subcutaneous pentylenetetrazole-induced seizures; format: functional; outline: as §4
[22] = tested on: Mus musculus; assay: Neurotoxicity in CD1 albino mouse assessed as acute motor impairment at 100 to 300 mg/kg, ip after 4 hrs by rotarod test; format: toxicity, organism-based; settings: in vivo; outline: as §2
[23] = tested on: Mus musculus; assay: Local anesthetic activity in CD1 albino mouse assessed prolongation of time reaction at 2 % concentration after 20 secs by tail immersion test relative to vehicle control; format: functional
Outline: (§5)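 Compound at 1 or 2% in 0.5% methylcellulose, injected sc (0.2 ml) about 1 cm from the tail root of male CD-1 mice. After 15 min, the distal 3 cm of the tail was immersed in 50 ± 0.5 °C water and withdrawal time measured, cut off at 20 s. n=8; mean ± SEM; % prolongation relative to vehicle.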

[24] = tested on: Mus musculus; assay: Local anesthetic activity in CD1 albino mouse assessed prolongation of time reaction at 1 % concentration after 20 secs by tail immersion test relative to vehicle control; format: functional; outline: as §5

## Cc1ccccc1N1CCN(C(=O)CN2C(=O)CC(C)C2=O)CC1 (stereo not given)
[1]
  Activity: inactive
[2]
  minimal effective dose: 100 mg/kg
[3]
  MTC: 300 mg/kg
[4]
  Activity: inactive
[5]
  minimal effective dose: 300 mg/kg
[6]
  Activity: Non-toxic

## CCC1(C)CC(=O)N(CC(=O)N2CCN(c3ccc(Cl)cc3)CC2)C1=O (stereo not given)
[1]
  Activity: inactive
[2]
  minimal effective dose: 100 mg/kg
[3]
  MTC: 300 mg/kg
[4]
  Activity: inactive
[7]
  Ratio TD50/ED50: 1.53
[8]
  Time: 0.5 h
[9]
  Activity: inactive
[10]
  TD50: 196 mg/kg
[6]
  Activity: Non-toxic
[11]
  ED50: 128 mg/kg

## CCCC(CCC)C(=O)O [VALPROIC ACID]
[12]
  Activity: Non-toxic
[1]
  Activity: inactive
[2]
  minimal effective dose: 300 mg/kg
[4]
  Activity: inactive
[5]
  minimal effective dose: 300 mg/kg
[8]
  Time: 0.5 h
[6]
  Activity: Non-toxic
[13]
  Time: 0.5 h

## CC1CC(=O)N(CC(=O)N2CCN(c3ccccc3)CC2)C1=O (stereo not given)
[2]
  minimal effective dose: 300 mg/kg
[14]
  minimal effective dose: 300 mg/kg
[3]
  MTC: 300 mg/kg
[4]
  Activity: inactive
[5]
  minimal effective dose: 300 mg/kg
[6]
  Activity: Non-toxic

## CCC1(C)CC(=O)N(CC(=O)N2CCN(c3cccc(C)c3)CC2)C1=O (stereo not given)
[12]
  Activity: Non-toxic
[1]
  Activity: inactive
[4]
  Activity: inactive
[9]
  Activity: inactive
[6]
  Activity: Non-toxic
[15]
  Activity: inactive

## CC[C@@H](C(N)=O)N1CCCC1=O
[8]
  Time: 1 h
[10]
  TD50: > 500 mg/kg

## CCC1(C)CC(=O)N(CC(=O)N2CCN(c3cccc(Cl)c3)CC2)C1=O (stereo not given)
[12]
  Activity: Non-toxic
[1]
  Activity: inactive
[4]
  Activity: inactive
[9]
  Activity: inactive
[6]
  Activity: Non-toxic
[15]
  Activity: inactive

## CCC1(C)CC(=O)NC1=O (stereo not given) [ETHOSUXIMIDE]
[12]
  Activity: Non-toxic
[2]
  minimal effective dose: 100 mg/kg
[14]
  minimal effective dose: 300 mg/kg
[4]
  Activity: inactive
[9]
  Activity: inactive
[6]
  Activity: Non-toxic
[13]
  Time: 0.25 h

## CCC1(C)CC(=O)N(CC(=O)N2CCN(c3ccccc3C)CC2)C1=O (stereo not given)
[1]
  Activity: inactive
[2]
  minimal effective dose: 100 mg/kg
[3]
  MTC: 300 mg/kg
[4]
  Activity: inactive
[5]
  minimal effective dose: 100 mg/kg
[6]
  Activity: Non-toxic

## CC1CC(=O)N(CC(=O)N2CCN(c3ccccc3F)CC2)C1=O (stereo not given)
[1]
  Activity: inactive
[3]
  MTC: 300 mg/kg
[5]
  minimal effective dose: 300 mg/kg
[6]
  Activity: Non-toxic
[15]
  Activity: inactive
[16]
  minimal effective dose: 300 mg/kg

## CCC1(C)CC(=O)N(CC(=O)N2CCN(c3ccccc3Cl)CC2)C1=O (stereo not given)
[1]
  Activity: inactive
[17]
  Activity: 100%
[18]
  Ratio TD50/ED50: 1.08
[3]
  MTC: 300 mg/kg
[4]
  Activity: inactive
[5]
  minimal effective dose: 100 mg/kg
[7]
  Ratio TD50/ED50: 1.8
[8]
  Time: 0.5 h
[19]
  ED50: 122 mg/kg
[10]
  TD50: 132 mg/kg
[6]
  Activity: Non-toxic
[13]
  Time: 0.5 h
[15]
  Activity: inactive
[11]
  ED50: 73.3 mg/kg

## CCC1(C)CC(=O)N(CC(=O)N2CCN(c3ccccc3F)CC2)C1=O (stereo not given)
[12]
  Activity: Non-toxic
[1]
  Activity: inactive
[4]
  Activity: inactive
[9]
  Activity: inactive
[6]
  Activity: Non-toxic
[15]
  Activity: inactive

## CC1CC(=O)N(CC(=O)N2CCN(c3cccc(Cl)c3Cl)CC2)C1=O (stereo not given)
[20]
  Ratio TD50/ED50: 4.6
[21]
  ED50: 74.7 mg/kg
[12]
  Activity: Non-toxic
[2]
  minimal effective dose: 100 mg/kg
[14]
  minimal effective dose: 100 mg/kg
[4]
  Activity: inactive
[9]
  Activity: inactive
[10]
  TD50: 343 mg/kg
[6]
  Activity: Non-toxic
[13]
  Time: 1 h

## CCC1(C)CC(=O)N(CC(=O)N2CCN(c3ccc(Cl)c(Cl)c3)CC2)C1=O (stereo not given)
[12]
  Activity: Non-toxic
[1]
  Activity: inactive
[4]
  Activity: inactive
[9]
  Activity: inactive
[6]
  Activity: Non-toxic
[15]
  Activity: inactive

## CC1CC(=O)N(CC(=O)N2CCN(c3cccc(C(F)(F)F)c3)CC2)C1=O (stereo not given)
[1]
  Activity: inactive
[2]
  minimal effective dose: 300 mg/kg
[22]
  MTC: 300 mg/kg
[3]
  MTC: 300 mg/kg
[5]
  minimal effective dose: 100 mg/kg
[16]
  minimal effective dose: 100 mg/kg

## CCC1(C)CC(=O)N(CC(=O)N2CCN(c3ccccc3)CC2)C1=O (stereo not given)
[12]
  Activity: Non-toxic
[1]
  Activity: inactive
[4]
  Activity: inactive
[9]
  Activity: inactive
[6]
  Activity: Non-toxic
[15]
  Activity: inactive

## CCC1(C)CC(=O)N(CC(=O)N2CCN(c3cccc(Cl)c3Cl)CC2)C1=O (stereo not given)
[12]
  Activity: Non-toxic
[1]
  Activity: inactive
[4]
  Activity: inactive
[9]
  Activity: inactive
[6]
  Activity: Non-toxic
[15]
  Activity: inactive

## Cc1cccc(C)c1NC(=O)C1CCCCN1C (stereo not given) [MEPIVACAINE]
[23]
  Activity: 116.67%
[24]
  Activity: 94.63%

## Cc1cccc(N2CCN(C(=O)CN3C(=O)CC(C)C3=O)CC2)c1 (stereo not given)
[1]
  Activity: inactive
[2]
  minimal effective dose: 100 mg/kg
[3]
  MTC: 300 mg/kg
[4]
  Activity: inactive
[5]
  minimal effective dose: 300 mg/kg
[6]
  Activity: Non-toxic
